The list is not random: actives were taken first. Their share in the collection is about 1.9%.
UHRF1 MBD2 ctr: UHRF1 methyl-DNA binding inhibition; inhibition, % at 4.4 µM; 0.75% of 370,000 active; UHRF1 binding to methylated oligo, TR-FRET; Q96T88; in the data active = inhibition above about 21%;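 also: UHRF1 SRA domain binding a hemimethylated CpG hairpin DNA probe; 0% = median of test compound wells and 100% = reference inhibitor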
Rin1-Abl PPI inh: human Rin1-Abl interaction inhibition; P00519+Q13671; TR-FRET Rin1/Abl binding, biochemical; inhibition, % at 7.35 µM; 0.4% of 360,000 active; AID 588664; in the data active = inhibition above about 5%, passing the limit was not always enough
TDP2 inh: TDP2 (human) inhibition, absorbance primary screen | O95551 | recombinant TDP2, T5PNP hydrolysis, p-nitrophenol absorbance 415 nm | inhibition, % at 12.8 µM | 0.34% of 370,000 active;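 active = inhibition above the mean of all tested compounds plus 3 SD, set per campaign, cut at about 25% in these data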;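 also: 0% = DMSO with enzyme and 100% = buffer with substrate but no TDP2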
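Material: recombinant human TDP2; quantity: TDP2 enzyme at 120 nM final; medium: Tris-HCl pH 7.5 with MgCl2; compound: single concentration, 12.8 µM nominal, with 1% DMSO; incubation: 2 h enzyme incubation at 37 °C; signal: epi absorbance; measure: percent inhibition; benchmarks: high control without enzyme, low control DMSO plus TDP2; repeats: singlicate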
MBD2 inh: inhibitors of human MBD2 binding to methylated oligonucleotide; Q9UBB5; TR-FRET; inhibition, % at 4.4 µM; 0.31% of 370,000 active; in the data active = inhibition above about 13%
Target sequence (Q9UBB5 whole entry, looked up): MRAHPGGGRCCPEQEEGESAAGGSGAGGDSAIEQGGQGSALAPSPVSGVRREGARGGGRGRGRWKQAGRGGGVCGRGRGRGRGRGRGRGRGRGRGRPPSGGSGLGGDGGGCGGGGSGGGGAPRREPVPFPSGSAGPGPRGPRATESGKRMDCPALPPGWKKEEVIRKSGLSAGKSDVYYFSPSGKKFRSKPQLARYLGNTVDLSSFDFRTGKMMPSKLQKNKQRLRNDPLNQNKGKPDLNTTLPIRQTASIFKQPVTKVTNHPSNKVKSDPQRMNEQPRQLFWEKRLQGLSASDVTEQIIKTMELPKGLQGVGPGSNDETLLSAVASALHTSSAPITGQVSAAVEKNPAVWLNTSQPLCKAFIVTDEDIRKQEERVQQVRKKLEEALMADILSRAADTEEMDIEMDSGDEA
LEDGF integ inh: blocks HIV-1 LEDGF/p75-dependent DNA integration | TR-FRET IN-LEDGF/p75 DNA integration, Eu/Cy5 | inhibition, % at 3.7 µM | 0.64% of 370,000 active | AID 743269;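 active = inhibition above the screen-wide mean plus 3 SD, cut at about 13% in these data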;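 also: signal is the Cy5 over europium emission ratio at 671 and 618 nm; 0% = plate median of compound wells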
IN multimer act: HIV-1 integrase multimerization activation, counter-screen | activation, % at 7.7 µM | shares compounds with LEDGF integ inh | TR-FRET HIV-1 integrase multimerization, biochemical | AID 1053131 | 17% of 2,000 active; in the data active = activation above about 8.9%
TRFRET interf: counter-screen for LEDGF/p75 integration inhibitors: TR-FRET optical interference. AID 1053135. inhibition, % at 7.7 µM. shares compounds with LEDGF integ inh. 2,000 tested, under 10 active. TR-FRET optical interference counterscreen, HIV-1 IN multimerization;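 active = inhibition above the mean over all tested compounds plus 3 SD, which no compound reached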;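 also: 0% = integrase with antibodies and DMSO and 100% = antibodies without integrase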
LEDGF integ conf: LEDGF/p75-dependent HIV-1 integration inhibition, confirmation; shares compounds with LEDGF integ inh; inhibition, % at 3.7 µM; 36% of 2,000 active; TR-FRET LEDGF/p75-dependent HIV-1 integration, biochemical; in the data active = inhibition above about 14%
Active calls of the source: *; · = no result given.

SMILES	UHRF1 MBD2 ctr	Rin1-Abl PPI inh	TDP2 inh	MBD2 inh	LEDGF integ inh	IN multimer act	TRFRET interf	LEDGF integ conf
COc1ccc(NC(=S)Nc2ccc(C)c(Cl)c2)cc1OC	-2.9	-1.1	6.2	-5.2	1.5	·	·	·
O=C1c2nc3cc(-c4ccco4)[nH]n3c(=O)c2CN1C1CCCCC1	12.7	-1.1	3.8	-5.0	17.9*	1.2	-6.3	5.1
O=C1c2c(O)cc(O)cc2O[C@@]12c1c(cc(O)c3c1O[C@H](c1ccc(O)cc1)[C@@H](O)C3)O[C@@H]2c1ccc(O)cc1	23.9*	3.5	7.2	4.1	17.7*	13.3*	-66.8	39.0*
N#Cc1ccc(-c2ccco2)nc1SCc1ccccc1	5.5	2.1	-1.7	-0.2	-0.1	·	·	·
COC(=O)[C@]12CCCCC=C1N(Cc1ccc(OC)cc1)C(=O)[C@@H]2CC(=O)N1CCN(C(=O)c2ccco2)CC1	0.7	·	-1.9	-4.1	0.2	·	·	·
Cc1cc(NC(=O)CC#N)n(-c2ccccc2)n1	-0.5	-1.7	0.9	-0.3	15.9*	-2.1	10.4	-5.9
COc1ccc(Nc2ncc(C(=O)N3CCN(c4ccc(F)cc4)CC3)c3ccccc23)cc1	2.4	-1.6	-0.5	-1.7	14.0*	-0.6	3.0	-5.0
COC(=O)[C@H]1[C@@H](O)[C@@]2(O)c3c(OC)cc(OC)cc3O[C@@]2(c2ccc(OC)cc2)[C@@H]1c1ccc(F)cc1	0.5	·	8.1	2.0	14.6*	0.5	-2.4	-6.3
CCCCS(=O)(=O)N1CCC(C(=O)Oc2ccccc2OC)CC1	2.2	0.2	0.5	4.2	2.0	·	·	·
COC(=O)C[C@H]1CC[C@H]2[C@H](COc3ccc(NC(=O)c4ccccc4F)cc3C(=O)N2C)O1	1.5	·	3.4	3.6	-0.7	·	·	·
Cc1cc(-c2nn(-c3ccccc3F)cc2CN2CCCC(CO)C2)c(C)s1 (configuration not stated)	6.0	-1.0	-2.9	1.6	-3.4	·	·	·
O=C(NC1CCCCN(Cc2cccc(Cl)c2)C1=O)c1cccc2nsnc12 (configuration not stated)	0.5	·	-2.6	0.4	2.5	·	·	·
CCOC1=CC2=C(C(=O)C(Cl)=CC2=O)[C@@H]2CN(S(=O)(=O)c3ccc(C)cc3)[C@@H](c3ccccc3)[C@H]12	-3.1	10.3	8.0	0.9	18.6*	6.6	-33.1	25.9*
COC(=O)C1=C(C)N(C)C(=NCC2CC2)NC1c1ccccc1 (configuration not stated)	20.5	·	9.1	10.4	0.3	·	·	·
COc1cccc(-c2nnc(NC(=O)CCS(=O)(=O)c3ccc(F)cc3)o2)c1	-1.4	-3.9	-0.1	-2.2	15.5*	5.3	-27.7	-2.8
O=C(CSc1nnc(-c2ccccn2)n1-c1ccccc1)Nc1cccc2ccccc12	-1.3	·	-2.4	-0.6	-1.4	·	·	·
COc1ccc(NC(=O)N[C@@H](CCSC)C(=O)O)cc1Cl	-1.0	5.4	1.7	-3.5	81.3*	-2.5	12.6	1.8
CNc1ccc(Br)cc(C(=O)/C=C/c2cccc(Cl)c2Cl)c1=O	5.2	-0.5	-8.2	-1.1	14.8*	0.3	-1.4	20.6*
Cn1ccnc1SCC(=O)c1cc2ccccc2o1	-3.7	1.4	10.3	-4.0	24.6*	7.1	-25.3	7.2
CCOC(=O)CNC(=O)CSc1nnc(-c2ccccc2)n1CC	0.0	·	1.6	1.0	-0.5	·	·	·
COc1ccc(-c2[nH]ncc2CN2CCC(C(=O)N3CCOCC3)CC2)c(F)c1	-1.0	-6.4	-9.7	-1.5	-6.6	·	·	·
CN(C(=O)COC(=O)c1cncc(Br)c1)C1CCCCC1	3.1	2.1	8.5	7.0	16.4*	-2.2	7.7	-3.1
O=C1C=C(Nc2cccc(O)c2)CC(c2ccco2)C1 (configuration not stated)	-1.8	-4.8	-12.0	-6.4	14.0*	-0.6	3.1	7.5
Cc1noc(C)c1C(=O)N1CCC(n2nnc3ncccc32)CC1	2.3	·	7.9	-4.6	-0.9	·	·	·
Cc1n[nH]c(C)c1S(=O)(=O)NCCc1cccc(F)c1	1.8	·	1.4	0.6	-1.8	·	·	·
SMILES	UHRF1 MBD2 ctr	Rin1-Abl PPI inh	TDP2 inh	MBD2 inh	LEDGF integ inh	IN multimer act	TRFRET interf	LEDGF integ conf
COc1ccccc1/C=C\C(=O)NCC(=O)N/N=C/c1ccc(O)cc1O	-2.4	-2.5	-4.9	-1.4	16.2*	4.7	-23.6	-3.8
O=C1NC(=O)/C(=C\c2ccc(O)cc2O)S1	9.8	4.0	4.4	2.2	19.9*	48.4*	-243.5	66.2*
CC1(OC(=O)CCc2ccccc2)C(=O)C=C2C=C3CCCN3C=C2C1=O (configuration not stated)	6.8	4.9	8.5	-3.0	20.2*	0.6	-2.9	22.7*
Cc1ccc(-c2nc(C3CCCN(S(=O)(=O)c4ccccc4)C3)no2)cc1 (configuration not stated)	3.0	·	2.0	-0.9	1.5	·	·	·
NC(=S)NN=Cc1nccc2c(N)cccc12	-7.8	1.4	2.8	-12.2	20.0*	14.9*	-75.3	17.1*
Clc1ccc(-n2c(SCc3cccc4ccccc34)nnc2-c2ccco2)cc1	-0.3	·	6.1	-9.7	2.0	·	·	·
O=C(O)c1cccc(-n2cccc2/C=C2/NC(=O)N(c3ccc(Cl)cc3)C2=O)c1	103.3*	3.6	-1.8	100.9*	82.7*	36.2*	-129.4	81.5*
O=C(Nc1ccc(Br)cc1)c1ccco1	18.9	1.7	-8.5	6.3	-0.3	·	·	·
CCCC1CCC2(CC1)CCC2OC(=S)Nc1ccccc1OC (configuration not stated)	1.2	·	1.8	0.3	-3.1	·	·	·
Cc1ccc2nc(-c3cccc(Br)c3)c(Cc3ccccc3C(F)(F)F)n2c1	1.1	4.7	-0.1	-4.5	5.2	·	·	·
Cn1nc(C(C)(C)C)cc1C(=O)N1CCCCC1c1cc(C(=O)Nc2ccc3c(c2)OCO3)no1 (configuration not stated)	1.0	-1.6	4.2	-4.8	1.3	·	·	·
CCCC[C@H]1C2CC(OC(=O)Nc3cccc(Cl)c3)C(C2)[C@H]2CCCCN21 (some centres not stated)	-1.5	·	2.8	-4.1	-2.8	·	·	·
Nc1cc(N)cc(C(=O)c2ccccc2)c1	-4.0	-8.9	15.6	-11.9	21.1*	1.7	-8.6	-1.0
CCN1CCN(c2cc(C)c3cc(NC(=S)N4CCOCC4)ccc3n2)CC1	-1.5	-6.6	2.4	5.5	21.1*	0.5	-2.5	-5.7
CC(CC(=O)O)Nc1ccccc1O (configuration not stated)	7.2	-0.3	6.8	-0.3	35.0*	6.2	-22.1	2.8
O=C(COC(=O)/C=C/c1ccccc1)Nc1ccc(Cl)cn1	2.5	-1.4	-0.5	1.2	3.5	·	·	·
CCOc1ccc(CCNC(=O)CCS(=O)(=O)c2ccc(C)cc2)cc1OCC	-0.4	3.6	-5.7	-4.2	1.8	·	·	·

High-throughput results as filed in PubChem.
